Sampled rows, rich in hits. Any-hit rate of the full collection: about 0.84%.
DDE Tn6 FP inh: disrupts Tn6 cyclic peptide binding to fibrin D-Dimer-E complex; P02675; Fibrin DD(E) TRITC-Tn6 fluorescence polarization displacement; inhibition, % at 8.3 µM; 370,000 tested, 0.21% active;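 active means inhibition above a per-campaign cutoff: mean of compounds within control limits plus 3 SD, cut at about 15% in these data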
Target sequence (P02675 whole entry, looked up): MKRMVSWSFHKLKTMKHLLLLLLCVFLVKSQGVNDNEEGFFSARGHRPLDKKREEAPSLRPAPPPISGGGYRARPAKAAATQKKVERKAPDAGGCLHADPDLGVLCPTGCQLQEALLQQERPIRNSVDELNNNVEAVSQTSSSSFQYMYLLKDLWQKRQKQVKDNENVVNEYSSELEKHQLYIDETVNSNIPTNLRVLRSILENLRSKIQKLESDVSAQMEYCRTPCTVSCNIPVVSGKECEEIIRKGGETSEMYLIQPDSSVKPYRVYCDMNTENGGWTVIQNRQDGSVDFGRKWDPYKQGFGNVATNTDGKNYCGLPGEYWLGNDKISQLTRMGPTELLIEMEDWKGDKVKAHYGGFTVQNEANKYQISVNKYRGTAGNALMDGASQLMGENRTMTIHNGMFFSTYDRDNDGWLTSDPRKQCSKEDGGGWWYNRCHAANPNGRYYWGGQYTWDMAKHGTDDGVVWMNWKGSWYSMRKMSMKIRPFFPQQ
SKN-1 block: inhibitors of C. elegans SKN-1; AID 624304; C. elegans VP596 Pgst-4::GFP/RFP ratio, acrylamide-induced, 24 h; inhibition, % at 21.8 µM; 360,000 tested, 0.49% active;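 active means interference check ratio from 0.5 to 1.5 plus GFP to RFP signal ratio inhibition reaching or exceeding a fixed threshold, cut at about 30% in these data, passing the limit was not always enough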
MT1-MMP act inh: inhibitors of human MT1-MMP activation; HT1080 RFP-PRO-GFP cells, GFP/RFP ratio fluorescence, overnight; percent of plate control window, DMSO zero; AID 651647; P50281; GFP/RFP ratio change, % at 20 µM; 360,000 tested, 0.061% active;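 active means GFP/RFP ratio change of at least 30% with cell ATP level not reduced by more than half and red fluorescence within 50% of control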
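Material: RFP-PRO-GFP reporter HT1080 cells. Dosing: single-point 20 µM compound, 1% DMSO. Controls: DMSO and RFP-L50D-GFP cell wells. Timing: cells overnight before dosing, compound overnight, 37 °C, 5% CO2. Measure: GFP/RFP fluorescence ratio.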
Tn7 DDE FP: DD(E)-Tn7 binding inhibition, primary FP screen | inhibition, % at 8.3 µM | 370,000 tested, 0.13% active | FP displacement of FITC-Tn7 peptide from fibrin DD(E); 0% = median of compound wells per plate | P02675 | AID 720508;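 active means inhibition above the mean of compounds falling within the control limits plus 3 SD of them, cut at about 14% in these data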
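Assay system: human fibrin DD(E). Input: DD(E) 2 µM final. Medium: Tris buffer with calcium and detergent, pH 7.8. Compound dosing: single point at 8.3 µM. Timing: 10 min plus 3 h, room temperature. Technique: fluorescence polarization of the labelled Tn7 tracer. Read-out: percent inhibition. Replicates: singlicate testing.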
Tn7 DDE conf: DD(E)-Tn7 binding inhibition, FP confirmation | shares compounds with Tn7 DDE FP | FP displacement of TRITC-Tn7 peptide from DD(E); 0% set at plate's compound-well median | inhibition, % at 8.3 µM | 460 tested, 5% active | AID 720628;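 active means inhibition above the campaign cutoff, the mean of compounds within control limits plus 3 SD, cut at about 14% in these data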;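 further: displacers lower polarization since freed probe rises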
DDE Tn7 FP ctr: DD(E)-Tn7 binding inhibition, counter-screen | shares compounds with Tn7 DDE FP | fibrin DD(E), TRITC-Tn7 probe displacement, fluorescence polarization | inhibition, % at 8.3 µM | 460 tested, 3% active;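 active means inhibition above the cutoff, the mean of compounds lying between the control bounds plus 3 SD of those compounds, cut at about 17% in these data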
A number is an active result; 0 = inactive; - = no result given.

SMILES | DDE Tn6 FP inh | SKN-1 block | MT1-MMP act inh | Tn7 DDE FP | Tn7 DDE conf | DDE Tn7 FP ctr
C=C1CCC[C@]2(C)C[C@H]3OC(=O)C(CNCCN(CC)CC)[C@H]3CC12 (stereo not given in full) | 0 | 0 | 0 | 0 | - | -
O=C(Nc1ccc(C(=O)N2CCCC2)cc1)c1ccccc1Br | 0 | 0 | 0 | 0 | - | -
COc1ccc(-c2cn3c(C)c(C(=O)Nc4cccc(NC(C)=O)c4)sc3n2)cc1 | 0 | 0 | 0 | 14 | 0 | 0
CCCCOc1ccc(C(=O)NC2CCCCN(Cc3ccc(C)cc3)C2=O)cc1 (stereo not given) | 0 | - | - | 0 | - | -
COc1cc(/C=C(\C#N)C(=O)NCC2CCCO2)ccc1OCC(N)=O (stereo not given) | 0 | 0 | 0 | 0 | - | -
C=C[C@@H]1c2cc(C)ccc2N(S(=O)(=O)c2ccc(C)cc2)[C@H](c2ccccc2)C1(C#N)C#N | 0 | 0 | 0 | 14 | 0 | 0
Cc1ccc(-c2cc(C(=O)NN=Cc3cccc4ccccc34)[nH]n2)cc1C | 0 | - | - | 0 | - | -
CCOc1ccc(-n2c(SCC(=O)Nc3ccc(S(=O)(=O)Nc4nccs4)cc3)nnc2-c2ccc(C(C)(C)C)cc2)cc1 | 0 | - | - | 0 | - | -
CCC(C#Cc1ccccc1)N(C)C(N)=NC(=O)/C=C/c1ccccc1 (stereo not given) | 0 | - | - | 0 | - | -
O=C(NCCCC1CCCC1)C1CCC(=O)N(Cc2ccc(Cl)cc2)C1 (stereo not given) | 0 | 0 | 0 | 14 | 0 | 0
COc1ccc(-c2cc(-c3cc(C)ccc3O)[nH]n2)cc1 | 0 | 0 | 0 | 0 | - | -
OCCOCCN1CCN(C2=Nc3ccccc3Sc3ccccc32)CC1 | 0 | 0 | 0 | 0 | - | -
COc1cccc(C(=O)N/N=c2/oc3ccccc3cc2C(N)=O)c1 | 0 | 0 | 0 | 14 | 0 | 0
COC(=O)[C@]12C[C@H](CC(=O)N3CCN(C(=O)c4ccco4)CC3)C(=O)N(CCC3=CCCCC3)C1=C[C@H](C(C)C)O[C@@H]2C1CC1 | 0 | - | - | 0 | - | -
CN(C)/C=C1\C=C2C(=O)c3ccccc3N2C1=O | 0 | 0 | 0 | 30 | 53 | 24
O=C(Nc1cccnc1)c1ccc([N+](=O)[O-])cc1Cl | 0 | 0 | 0 | 16 | 0 | 0
COc1ccc(OC)c(NC(=O)c2ccc(-c3cccs3)cc2)c1 | 0 | 0 | 0 | 15 | 0 | 0
Cc1cccn2c(=O)c(/C=C(\C#N)C(=O)NCc3ccccc3)c(N3CCC(C(N)=O)CC3)nc12 | 0 | 0 | 0 | 16 | 0 | 0
CC(=O)Nc1ccc(Nc2ncnc3c2cnn3-c2ccccc2)cc1 | 0 | 0 | 0 | 0 | - | -
NS(=O)(=O)c1ccc(N/N=C/c2cn(-c3ccccc3)nc2-c2cccs2)cc1 | 0 | 0 | 0 | 14 | 0 | 0
CC(NC(=O)COC(=O)[C@@H]1CCCN1S(=O)(=O)c1ccccc1F)C12CC3CC(CC(C3)C1)C2 (stereo not given in full) | 0 | 0 | 0 | 14 | 0 | 0
O=C1C=CC(O)(c2cc(=O)c3c(O)cc(O)cc3o2)C=C1 | 0 | 0 | 0 | 14 | 0 | 0
CCN(CC)S(=O)(=O)c1cccc(C(=O)N/N=C2\CCCC(=O)C2)c1 | 0 | 0 | 0 | 25 | 0 | 0
Cc1ccc(NC(=O)c2ccc(NCCCN3CCC(C)CC3)c([N+](=O)[O-])c2)cc1F | 0 | 0 | 0 | 15 | 0 | 0
CN(NC(=O)c1ccccc1F)c1ncccc1[N+](=O)[O-] | 0 | 0 | 0 | 0 | - | -
O=C(Nc1nc2ncccn2c1-c1ccc(C(F)(F)F)cc1)c1ccc(F)cc1 | 0 | - | - | 0 | - | -
CCNS(=O)(=O)c1ccc(CCC(=O)Nc2ccc3c(c2)OCCO3)cc1 | 0 | 0 | 0 | 15 | 0 | 0
CCOc1ccccc1Oc1coc2cc(OCC(=O)O)ccc2c1=O | 0 | 0 | 0 | 0 | - | -
Cc1ccc(C(=O)N(C)[C@H]2C[C@H]3c4[nH]c5c(-c6cccc(C)c6)cccc5c4CCN3C[C@H]2[C@H](C)O)cc1 | 0 | - | - | 0 | - | -
CCOC(=O)C1=CN(Cc2ccco2)S(=O)(=O)N(C)C1c1ccc2ccccc2c1 (stereo not given) | 0 | 0 | 0 | 15 | 0 | 0

Bioassay records (PubChem)
